Data as given in publication PMC6133083 (European Journal of Drug Metabolism and Pharmacokinetics, 2018).

How the values were obtained:
[1] = rats and monkeys, after intravenous [14C]tariquidar; cited from earlier work
[2] = tested on: P-gp at the human BBB; conditions: humans, P-gp inhibition at the BBB, plasma concentration; cited from earlier work
[3] = tested on: human BCRP; conditions: cited from earlier work
[4] = tested on: P-gp at the BBB; conditions: rats, plasma concentration; cited from earlier work
[5] = tested on: P-gp at the BBB; conditions: humans, cited from earlier work
[6] = tested on: human P-gp; conditions: cited from earlier work
[7] = assay type: in vivo, Sprague–Dawley rats
Outline: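 Male Sprague–Dawley rats (10–12 weeks, 0.31–0.48 kg), n = 5/group, given 15 mg/kg once as solution or microemulsion by gavage or i.p. injection. The solution only was also given as an i.v. tail-vein bolus under isoflurane. Sublingual blood was drawn at 0.5, 1, 2, 4, 8 and 24 h. Plasma was methanol-precipitated and assayed by LC–MS/MS (calibration 0.005–10 µg/mL). Cmax, Tmax and trapezoidal AUC0–24 came from non-fitted data, expressed relative to i.v.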

[8] = Tolerability of tariquidar administration in rats; assay type: in vivo, Sprague–Dawley rats; conditions: 15 mg/kg single dose, intravenous, oral or intraperitoneal
[9] = humans, after intravenous administration; cited from earlier work
[10] = tested on: P-gp/BCRP at the non-human primate BBB; conditions: intravenous administration; cited from earlier work
[11] = FVB mice, microemulsion dosing; cited from earlier work
[12] = tested on: P-gp/BCRP; conditions: humans, oral dosing; cited from earlier work
[13] = Sprague-Dawley, rat, plasma, iv, 15 mg/kg
[14] = intraperitoneal dosing, both formulations pooled, rats
[15] = oral dosing irrespective of formulation, rats

For `COc1cc2c(cc1OC)CN(CCc1ccc(NC(=O)c3cc(OC)c(OC)cc3NC(=O)c3cnc4ccccc4c3)cc1)CC2` [tariquidar], the “tariquidar-related material in plasma existing as unchanged parent compound” value [1] is listed as > 95%, the “in vivo EC50” value [2] is listed as 1.454 µg/mL and the “in vitro EC50 for inhibition of its own transport” value ([3]; human BCRP) is listed as 0.201 µg/mL. The “ratio of EC50 for human BCRP to EC50 for human P-gp” value ([3]; inhibition of its own transport, in vitro) was “approximately 20 fold”, the “in vivo half-maximum effect concentration (EC50) to increase brain uptake of (R)-[11C]verapamil” value [4] was 0.545 ± 0.03 µg/mL and the “increase in brain distribution of (R)-[11C]verapamil and [11C]N-desmethyl-loperamide” value ([5]; PET, continuous intravenous infusion) was “up to fivefold increases”. The “effect on brain distribution of [11C]N-desmethyl-loperamide” value ([5]; orally administered tariquidar) was “failed to reveal an effect”, the “in vitro EC50 for inhibition of its own transport” value [6] was 0.011 µg/mL and the AUC(0-t) [7, 13] was 25200 ng·h/mL. For the same compound, the Cmax [7, 13] was 1900 ng/mL, the Tmax [7, 13] was 30 min and the concentration at 30 min [7, 13] was 1910 ± 290 ng/mL. The “mean AUC0–24 as % of value after intravenous dosing” value [7, 14] was ~97%, the “mean Cmax as % of value after intravenous dosing” value [7, 14] was “approximately 80%” and the “mean AUC0–24 as % of value after intravenous exposure” value [7, 15] was ~79%. The “mean Cmax as % of value after intravenous exposure” value [7, 15] was “approximately 65%”, the tolerability [8] was “well tolerated by all animals” and the “tariquidar metabolites in plasma” value [9] was “no tariquidar metabolites were found in plasma”.
For `COc1cc2c(cc1OC)CN(CCc1ccc(NC(=O)c3cccc4c(=O)c5cccc(OC)c5[nH]c34)cc1)CC2` [elacridar], the “increase in brain distribution of [11C]erlotinib” value [10] is listed as 3.5 fold, the oral bioavailability [11] is listed as 47% and the “effect on brain uptake of [11C]erlotinib” value [12] is listed as “failed to increase brain uptake”.
